ChEMBL document CHEMBL1122833, “Potential antitumor agents. 44. Synthesis and antitumor activity of new classes of diacridines: importance of linker chain rigidity for DNA binding kinetics and biological activity” (J Med Chem, 1985)

Assays:
[1] = Lipophilicity (Rm); format: physicochemical; conditions: chromatographic, drug cations at pH 1-2
L1210 = experiment: In vitro inhibitory dose that reduces L1210 cell line by 50% when added for a period of 70h; format: functional; conditions: Mus musculus, L1210, 70 h; read-out: ID50 (the source's name)
Procedure, shortened: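 L1210 cultures were exposed to drug for 70 h, and cells were then counted. IC50 is the drug concentration (nM) that reduces cell numbers to 50% of untreated controls.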

P388 [2] = experiment: (§1) The % increase in lifespan of treated animals over that of control group of animals injected with tumor alone; format: functional, Mus musculus
P388 [3] = experiment: (§2) Highest nontoxic optimal dose administered intraperitoneally after inoculation of P388 leukemia cells; format: functional, Mus musculus
Procedure, shortened: (§3)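 Mice were inoculated with 10^6 P388 leukemia cells. Drug was given intraperitoneally in 30% v/v EtOH/water on days 1, 5 and 9 after inoculation. OD is the highest nontoxic dose in mg/kg per day.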

[4] = Chromatographic measure of drug lipophilicity determined for drug cations was evaluated; format: physicochemical
P388 [5] = experiment: as §2; format: functional, Mus musculus; procedure, shortened: as §3; remark: listed apart in the source
P388 [6] = experiment: as §1; format: functional, Mus musculus; remark: listed apart in the source

O=C(CCNc1c2ccccc2nc2ccccc12)NCCNc1c2ccccc2nc2ccccc12
Rm [1]: -0.43 | IC50 (L1210): > 3.5 µM | ILS (P388 [2]): <20% | OD (P388 [3]): 50 mg/kg

c1ccc2c(NCCCCCCCNc3c4ccccc4nc4ccccc34)c3ccccc3nc2c1
Rm [1]: 0.21 | IC50 (L1210): 0.05 µM | ILS (P388 [2]): <20% | OD (P388 [3]): 8.9 mg/kg

c1ccc2c(NCCCNCCCNc3c4ccccc4nc4ccccc34)c3ccccc3nc2c1
Rm [1]: -0.53 | IC50 (L1210): 0.48 µM | ILS (P388 [2]): <20% | OD (P388 [3]): 5 mg/kg

c1ccc2c(NCCCCNc3c4ccccc4nc4ccccc34)c3ccccc3nc2c1
Rm [1]: -0.21 | IC50 (L1210): 10.8 µM | ILS (P388 [2]): <20% | OD (P388 [3]): 30 mg/kg

O=C(CCNc1c2ccccc2nc2ccccc12)NCCCNc1c2ccccc2nc2ccccc12
Rm [1]: -0.28 | IC50 (L1210): > 3.5 µM | ILS (P388 [2]): <20% | OD (P388 [3]): 15 mg/kg

c1ccc2c(NCCCN3CCN(CCCNc4c5ccccc5nc5ccccc45)CC3)c3ccccc3nc2c1
Rm [1]: -0.72 | Rm [4]: -0.72 | OD (P388 [5]): 3 mg/kg | ILS (P388 [2]): <20% | OD (P388 [3]): 3 mg/kg | ILS (P388 [6]): <20%

Cn1nc(C(=O)NCCCCNc2c3ccccc3nc3ccccc23)cc1C(=O)NCCCCNc1c2ccccc2nc2ccccc12
Rm [1]: 0.11 | IC50 (L1210): 0.024 µM | ILS (P388 [2]): 26% | OD (P388 [3]): 8.9 mg/kg

Nc1c2ccccc2nc2ccccc12 [AMINACRINE]
Rm [1]: -0.08 | IC50 (L1210): 1.9 µM | ILS (P388 [2]): <20% | OD (P388 [3]): 20 mg/kg

c1ccc2c(NCCN3CCN(CCNc4c5ccccc5nc5ccccc45)CC3)c3ccccc3nc2c1
Rm [1]: -0.77 | IC50 (L1210): 0.078 µM | ILS (P388 [2]): <20% | OD (P388 [3]): 3 mg/kg

c1ccc2c(NCCCCCCCCCNc3c4ccccc4nc4ccccc34)c3ccccc3nc2c1
Rm [1]: 0.4 | IC50 (L1210): 0.16 µM | ILS (P388 [2]): <20% | OD (P388 [3]): 5.9 mg/kg

c1ccc2c(NCCCCCCCCCCNc3c4ccccc4nc4ccccc34)c3ccccc3nc2c1
Rm [1]: 0.45 | IC50 (L1210): 0.28 µM | ILS (P388 [2]): <20% | OD (P388 [3]): 5.9 mg/kg

Cn1nc(C(=O)NCCNc2c3ccccc3nc3ccccc23)cc1C(=O)NCCNc1c2ccccc2nc2ccccc12
Rm [1]: -0.3 | IC50 (L1210): 0.013 µM | ILS (P388 [2]): 46% | OD (P388 [3]): 20 mg/kg

Cn1nc(C(=O)NCCCNc2c3ccccc3nc3ccccc23)cc1C(=O)NCCCNc1c2ccccc2nc2ccccc12
Rm [1]: 0 | IC50 (L1210): 0.055 µM | ILS (P388 [2]): 65% | OD (P388 [3]): 20 mg/kg

c1ccc2c(NCCCNCCNCCCNc3c4ccccc4nc4ccccc34)c3ccccc3nc2c1
Rm [1]: -0.86 | IC50 (L1210): 0.56 µM | ILS (P388 [2]): <20% | OD (P388 [3]): 10 mg/kg

O=C(CNc1c2ccccc2nc2ccccc12)NCCCNc1c2ccccc2nc2ccccc12
Rm [1]: -0.24 | IC50 (L1210): > 3.5 µM | ILS (P388 [2]): <20% | OD (P388 [3]): 50 mg/kg

c1ccc2c(NCCNCCNCCNc3c4ccccc4nc4ccccc34)c3ccccc3nc2c1
Rm [1]: -0.9 | IC50 (L1210): 2.9 µM | ILS (P388 [2]): <20% | OD (P388 [3]): 10 mg/kg

c1ccc2c(NCCCCCCCCNc3c4ccccc4nc4ccccc34)c3ccccc3nc2c1
Rm [1]: 0.28 | IC50 (L1210): 0.17 µM | ILS (P388 [2]): <20% | OD (P388 [3]): 8.9 mg/kg

O=C(CNc1c2ccccc2nc2ccccc12)NCCNc1c2ccccc2nc2ccccc12
Rm [1]: -0.41 | IC50 (L1210): > 4 µM | ILS (P388 [2]): <20% | OD (P388 [3]): 50 mg/kg

O=C(CCCNc1c2ccccc2nc2ccccc12)NCCNc1c2ccccc2nc2ccccc12
Rm [1]: -0.19 | IC50 (L1210): > 3.5 µM | ILS (P388 [2]): <20% | OD (P388 [3]): 50 mg/kg

c1ccc2c(NCCCCCCNc3c4ccccc4nc4ccccc34)c3ccccc3nc2c1
Rm [1]: 0.15 | IC50 (L1210): 0.11 µM | ILS (P388 [2]): <20% | OD (P388 [3]): 13.3 mg/kg

CN(CCCNc1c2ccccc2nc2ccccc12)CCCNc1c2ccccc2nc2ccccc12
Rm [1]: -0.65 | IC50 (L1210): 0.78 µM | ILS (P388 [2]): <20% | OD (P388 [3]): 10 mg/kg

O=C(CCCNc1c2ccccc2nc2ccccc12)NCCCNc1c2ccccc2nc2ccccc12
Rm [1]: -0.12 | IC50 (L1210): > 3.5 µM | ILS (P388 [2]): <20% | OD (P388 [3]): 50 mg/kg

c1ccc2c(NCCCCCNc3c4ccccc4nc4ccccc34)c3ccccc3nc2c1
Rm [1]: 0.02 | IC50 (L1210): 3.7 µM | ILS (P388 [2]): <20% | OD (P388 [3]): 20 mg/kg

c1ccc2c(NCCCCNCCCNc3c4ccccc4nc4ccccc34)c3ccccc3nc2c1
Rm [1]: -0.39 | IC50 (L1210): 0.029 µM | ILS (P388 [2]): <20% | OD (P388 [3]): 10 mg/kg
